Data on eight compounds can be found in ChEMBL document CHEMBL3102831 (Bioorg Med Chem Lett, 2014).

The source made the active and inactive calls. The calls are words filed in the database; no cut-off is given here.

For the first assay, the system named is HCT-116. Description: Cell cycle arrest in human HCT116 cells assessed as accumulation at S phase after 48 hrs using propidium iodide staining by FACS analysis (reference value: 23.29%). It counts as functional.
Conditions: not given
The gist of the method: (§1)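 HCT116 cells exposed 48 h to compound at 3 and 5 µM, with untreated cells as control. Cells were stained with propidium iodide, and DNA content was measured by flow cytometry. Read-out is the percentage of cells in G1, S and G2 phases.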
A general note: A flow cytometer gives signals particle by particle.
In the case of `O=c1[nH]cc(F)c(=O)[nH]1` [FLUOROURACIL], the Activity came out at 28%.

The test system of a further assay is HCT-116. The experiment in a line: Induction of apoptosis in human HCT116 cells assessed as change in mitochondrial membrane potential after 24 hrs by JC-1 staining. It counts as functional, cell-based.
Conditions: not given
In a few lines: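 HCT116 cells treated 24 h at 3 and 5 µM, with untreated cells as 24 h control. Cells were stained with JC-1 and viewed by fluorescence microscopy. Monomer was excited at 514 nm with emission 515–545 nm (green); J-aggregates were excited at 585 nm with emission 570–600 nm (red). Potential loss is read as a red-to-green shift.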
As for `O=c1[nH]cc(F)c(=O)[nH]1` [FLUOROURACIL], the outcome was Active.

Another assay relates to HUVEC. Description: Cytotoxicity against human HUVEC after 48 hrs by MTT assay. The class given is cell-based.
Conditions: not given
(Tetrazolium dyes change colour on reduction, which living cells bring about.)
One may read the IC50 as the concentration that inhibits the measured activity by half. As to `CCOP(=O)(OCC)C(NC(=O)c1cc(O)c2c(c1)C(=O)c1cccc(O)c1C2=O)c1cccc(C)c1` (stereo unspecified), the IC50 is over 100 µM.
In turn, `CCOP(=O)(OCC)C(NC(=O)c1cc(O)c2c(c1)C(=O)c1cccc(O)c1C2=O)c1ccc(Cl)cc1` (stereo unspecified) gave an IC50 of over 100 µM.
The same measure, in the same setting: the figure for `CCOP(=O)(OCC)C(NC(=O)c1cc(O)c2c(c1)C(=O)c1cccc(O)c1C2=O)c1ccc2ccccc2c1` (stereo unspecified) is over 100 µM.
With `CCOP(=O)(OCC)C(NC(=O)c1cc(O)c2c(c1)C(=O)c1cccc(O)c1C2=O)c1ccccc1` (stereo unspecified), the IC50 is over 100 µM.
On the same count and under the same terms, the figure for `CCOP(=O)(OCC)C(NC(=O)c1cc(O)c2c(c1)C(=O)c1cccc(O)c1C2=O)c1cccc(F)c1` (stereo unspecified) is over 100 µM; for `CCOP(=O)(OCC)C(NC(=O)c1cc(O)c2c(c1)C(=O)c1cccc(O)c1C2=O)c1ccccc1Cl` (stereo unspecified) it is over 100 µM; for `CCOP(=O)(OCC)C(NC(=O)c1cc(O)c2c(c1)C(=O)c1cccc(O)c1C2=O)c1cccc(Br)c1` (stereo unspecified) it is over 100 µM.
For the compound `O=c1[nH]cc(F)c(=O)[nH]1` [FLUOROURACIL], the IC50 was 56 µM.

A further assay relates to HCT-116. Description: Cytotoxicity against human HCT116 cells after 48 hrs by MTT assay. It counts as functional, cell-based. The conditions noted are these: HCT-116, 48 h.
The compound `CCOP(=O)(OCC)C(NC(=O)c1cc(O)c2c(c1)C(=O)c1cccc(O)c1C2=O)c1cccc(C)c1` (stereo unspecified) came in with an IC50 of 45.4 µM.
Compound `CCOP(=O)(OCC)C(NC(=O)c1cc(O)c2c(c1)C(=O)c1cccc(O)c1C2=O)c1ccc(Cl)cc1` (stereo unspecified) registered an IC50 of 61.2 µM.
On the same count and under the same terms, the value for `CCOP(=O)(OCC)C(NC(=O)c1cc(O)c2c(c1)C(=O)c1cccc(O)c1C2=O)c1ccc2ccccc2c1` (stereo unspecified) was over 100 µM.
Take `CCOP(=O)(OCC)C(NC(=O)c1cc(O)c2c(c1)C(=O)c1cccc(O)c1C2=O)c1ccccc1` (stereo unspecified): the IC50 came to 17.8 µM.
Take `CCOP(=O)(OCC)C(NC(=O)c1cc(O)c2c(c1)C(=O)c1cccc(O)c1C2=O)c1cccc(F)c1` (stereo unspecified): the IC50 came to 16.7 µM.
As for `CCOP(=O)(OCC)C(NC(=O)c1cc(O)c2c(c1)C(=O)c1cccc(O)c1C2=O)c1ccccc1Cl` (stereo unspecified), half-maximal inhibition (IC50) required 48.2 µM.
`CCOP(=O)(OCC)C(NC(=O)c1cc(O)c2c(c1)C(=O)c1cccc(O)c1C2=O)c1cccc(Br)c1` (stereo unspecified) yielded an IC50 of 40.2 µM.
On the same count and under the same terms, the figure for `O=c1[nH]cc(F)c(=O)[nH]1` [FLUOROURACIL] is 5.78 µM.

System in another assay: not listed separately
The experiment in a line: Cytotoxicity against human SPCA2 cells after 48 hrs by MTT assay. The class given is functional, cell-based. The conditions noted are these: SPCA2, 48 h.
With `CCOP(=O)(OCC)C(NC(=O)c1cc(O)c2c(c1)C(=O)c1cccc(O)c1C2=O)c1cccc(C)c1` (stereo unspecified), the IC50 came out at 67.7 µM.
On the same count and under the same terms, the value for `CCOP(=O)(OCC)C(NC(=O)c1cc(O)c2c(c1)C(=O)c1cccc(O)c1C2=O)c1ccc(Cl)cc1` (stereo unspecified) was 89.5 µM; that for `CCOP(=O)(OCC)C(NC(=O)c1cc(O)c2c(c1)C(=O)c1cccc(O)c1C2=O)c1ccc2ccccc2c1` (stereo unspecified) was over 100 µM; that for `CCOP(=O)(OCC)C(NC(=O)c1cc(O)c2c(c1)C(=O)c1cccc(O)c1C2=O)c1ccccc1` (stereo unspecified) was 27.4 µM.
`CCOP(=O)(OCC)C(NC(=O)c1cc(O)c2c(c1)C(=O)c1cccc(O)c1C2=O)c1cccc(F)c1` (stereo unspecified): the IC50 was 55.4 µM. This IC50 is about 2-fold higher than that of the compound before.
Consider `CCOP(=O)(OCC)C(NC(=O)c1cc(O)c2c(c1)C(=O)c1cccc(O)c1C2=O)c1ccccc1Cl` (stereo unspecified), for which the IC50 amounted to 28.3 µM.
`CCOP(=O)(OCC)C(NC(=O)c1cc(O)c2c(c1)C(=O)c1cccc(O)c1C2=O)c1cccc(Br)c1` (stereo unspecified) came in with an IC50 of 75.4 µM.
`O=c1[nH]cc(F)c(=O)[nH]1` [FLUOROURACIL] came in with an IC50 of 42.2 µM.

The subject of a further assay is HeLa. Description: Cytotoxicity against human HeLa cells after 48 hrs by MTT assay. It counts as functional, cell-based.
Conditions: not given
Consider `CCOP(=O)(OCC)C(NC(=O)c1cc(O)c2c(c1)C(=O)c1cccc(O)c1C2=O)c1cccc(C)c1` (stereo unspecified), for which half-maximal inhibition (IC50) was put at 73.3 µM.
On the same count and under the same terms, the figure for `CCOP(=O)(OCC)C(NC(=O)c1cc(O)c2c(c1)C(=O)c1cccc(O)c1C2=O)c1ccc(Cl)cc1` (stereo unspecified) is 87.5 µM.
The compound `CCOP(=O)(OCC)C(NC(=O)c1cc(O)c2c(c1)C(=O)c1cccc(O)c1C2=O)c1ccc2ccccc2c1` (stereo unspecified) returned a 50% inhibitory concentration (IC50) of over 100 µM.
`CCOP(=O)(OCC)C(NC(=O)c1cc(O)c2c(c1)C(=O)c1cccc(O)c1C2=O)c1ccccc1` (stereo unspecified) had an IC50 of 38.2 µM.
In turn, `CCOP(=O)(OCC)C(NC(=O)c1cc(O)c2c(c1)C(=O)c1cccc(O)c1C2=O)c1cccc(F)c1` (stereo unspecified) registered an IC50 of 64.8 µM.
Regarding `CCOP(=O)(OCC)C(NC(=O)c1cc(O)c2c(c1)C(=O)c1cccc(O)c1C2=O)c1ccccc1Cl` (stereo unspecified), the IC50 came to 35.2 µM.
The compound `CCOP(=O)(OCC)C(NC(=O)c1cc(O)c2c(c1)C(=O)c1cccc(O)c1C2=O)c1cccc(Br)c1` (stereo unspecified) returned an IC50 of 78.2 µM.
Take `O=c1[nH]cc(F)c(=O)[nH]1` [FLUOROURACIL]: the IC50 stood at 35.3 µM.

The subject of the next assay is CNE. Description: Cytotoxicity against human CNE cells after 48 hrs by MTT assay. The class given is functional, cell-based.
Conditions: not given
Regarding `CCOP(=O)(OCC)C(NC(=O)c1cc(O)c2c(c1)C(=O)c1cccc(O)c1C2=O)c1cccc(C)c1` (stereo unspecified), inhibition was half-maximal at 74.2 µM (IC50). This counts as double-digit micromolar.
`CCOP(=O)(OCC)C(NC(=O)c1cc(O)c2c(c1)C(=O)c1cccc(O)c1C2=O)c1ccc(Cl)cc1` (stereo unspecified) came in with an IC50 of 55.8 µM.
On the same count and under the same terms, the value for `CCOP(=O)(OCC)C(NC(=O)c1cc(O)c2c(c1)C(=O)c1cccc(O)c1C2=O)c1ccc2ccccc2c1` (stereo unspecified) was over 100 µM.
The same measure, in the same setting: the figure for `CCOP(=O)(OCC)C(NC(=O)c1cc(O)c2c(c1)C(=O)c1cccc(O)c1C2=O)c1ccccc1` (stereo unspecified) is 34.3 µM; for `CCOP(=O)(OCC)C(NC(=O)c1cc(O)c2c(c1)C(=O)c1cccc(O)c1C2=O)c1cccc(F)c1` (stereo unspecified) it is 49.2 µM.
On the same count and under the same terms, the value for `CCOP(=O)(OCC)C(NC(=O)c1cc(O)c2c(c1)C(=O)c1cccc(O)c1C2=O)c1ccccc1Cl` (stereo unspecified) was 68 µM; that for `CCOP(=O)(OCC)C(NC(=O)c1cc(O)c2c(c1)C(=O)c1cccc(O)c1C2=O)c1cccc(Br)c1` (stereo unspecified) was 40.1 µM.
`O=c1[nH]cc(F)c(=O)[nH]1` [FLUOROURACIL] came in with an IC50 of 40.2 µM.

For another assay, the system named is HepG2. Description: Cytotoxicity against human HepG2 cells after 48 hrs by MTT assay. It counts as functional, cell-based. As to conditions: HepG2, 48 h.
`CCOP(=O)(OCC)C(NC(=O)c1cc(O)c2c(c1)C(=O)c1cccc(O)c1C2=O)c1cccc(C)c1` (stereo unspecified) showed an IC50 of 62.2 µM.
On to `CCOP(=O)(OCC)C(NC(=O)c1cc(O)c2c(c1)C(=O)c1cccc(O)c1C2=O)c1ccc(Cl)cc1` (stereo unspecified), for which the IC50 was determined as 87.3 µM.
On the same count and under the same terms, the value for `CCOP(=O)(OCC)C(NC(=O)c1cc(O)c2c(c1)C(=O)c1cccc(O)c1C2=O)c1ccc2ccccc2c1` (stereo unspecified) was over 100 µM.
Still for that read-out and setting: the figure for `CCOP(=O)(OCC)C(NC(=O)c1cc(O)c2c(c1)C(=O)c1cccc(O)c1C2=O)c1ccccc1` (stereo unspecified) is 39.2 µM; for `CCOP(=O)(OCC)C(NC(=O)c1cc(O)c2c(c1)C(=O)c1cccc(O)c1C2=O)c1cccc(F)c1` (stereo unspecified) it is 56.8 µM; for `CCOP(=O)(OCC)C(NC(=O)c1cc(O)c2c(c1)C(=O)c1cccc(O)c1C2=O)c1ccccc1Cl` (stereo unspecified) it is 39.2 µM.
`CCOP(=O)(OCC)C(NC(=O)c1cc(O)c2c(c1)C(=O)c1cccc(O)c1C2=O)c1cccc(Br)c1` (stereo unspecified) showed an IC50 of 62.4 µM.
Still for that read-out and setting: the figure for `O=c1[nH]cc(F)c(=O)[nH]1` [FLUOROURACIL] is 30 µM.

The next assay has as its system HCT-116. Description: Cell cycle arrest in human HCT116 cells assessed as accumulation at G1 phase after 48 hrs using propidium iodide staining by FACS analysis (reference value: 39.08%). It counts as functional.
Conditions: not given
In a few lines:
as §1
With `O=c1[nH]cc(F)c(=O)[nH]1` [FLUOROURACIL], the Activity was found to be 65.6%.
